Here are results for 20 compounds from ChEMBL document CHEMBL1828604, “Antifungal activity of a series of 1,2-benzisothiazol-3(2H)-one derivatives” (Bioorg Med Chem, 2011).

Molecules are shown by their SMILES. Values after ≈ are worked out from the molar mass of the structure shown.

In one data set the test system is Candida albicans. Kind of data set: Antifungal activity against Candida albicans CAF-2 after 24 hrs by broth microdilution method. The class given is functional. To be noted: CAF-2, 24 h. A digest of the protocol: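 Broth microdilution per CLSI M27-A3: 1000 cells per well in RPMI, two-fold compound dilutions from 0.1 to 50 μg/ml, final volume 100 μL RPMI. MIC-50 is the lowest concentration that inhibits growth to half the OD of the untreated control.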

The test system of data set [1] is Cryptococcus neoformans. Kind of data set: Antifungal activity against Cryptococcus neoformans JEC-21 after 72 hrs by broth microdilution method. The data set is classed as functional. As to conditions: JEC-21, 72 h. A digest of the protocol: (§1)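 Broth microdilution per CLSI M27-A3 and M38-A2. 1000 cells per well in RPMI (final 100 µL) with two-fold compound dilutions from 0.1 to 50 µg/ml. MIC-50 is the lowest concentration that cuts growth to half the OD of the untreated control. Candida species are clinical strains. A. fumigatus strain is AF-294.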
(In broth dilution the organism is exposed to a series of concentrations in liquid medium.)

A further data set has as its system Candida parapsilosis. Nature of the data set: Antifungal activity against Candida parapsilosis after 24 hrs by broth microdilution method. The class given is functional. As to conditions: Lodderomyces parapsilosis. A digest of the protocol:
as §1

Data set [2] deals with Meyerozyma guilliermondii. Kind of data set: Antifungal activity against Candida guilliermondii after 24 hrs by broth microdilution method. The data set is classed as functional. A digest of the protocol:
as §1

Data set [3] can be described thus: Antifungal activity against Candida apicola after 24 hrs by broth microdilution method. The data set is classed as functional. In a few lines: as §1
The test system of the next data set is Clavispora lusitaniae. Kind of data set: Antifungal activity against Candida lusitaniae after 24 hrs by broth microdilution method. The class given is functional. A digest of the protocol:
as §1

The subject of the next data set is Aspergillus fumigatus. Nature of the data set: Antifungal activity against Aspergillus fumigatus AF-294 after 48 hrs by broth microdilution method. To be noted: AF-294, 48 h.
The subject of the next data set is Nakaseomyces glabratus. Kind of data set: Antifungal activity against Candida glabrata after 24 hrs by broth microdilution method. The data set is classed as functional. In a few lines:
as §1

The test system of data set [4] is Cryptococcus neoformans. Nature of the data set: Antifungal activity against Cryptococcus neoformans H-99 after 72 hrs by broth microdilution method. The class given is functional. As to conditions: H-99, 72 h. In a few lines: as §1
A further data set deals with Candida tropicalis. Nature of the data set: Antifungal activity against Candida tropicalis after 24 hrs by broth microdilution method. The data set is classed as functional. A digest of the protocol:
as §1

The nature of data set [5]: Cytotoxicity against human HepG2 cells after 72 hrs by neutral red cell viability assay. The class given is cell-based. A digest of the protocol: (§2)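 Neutral red viability assay on HepG2 human hepatoma cells at defined compound concentrations, exposure 24, 48 or 72 h. CC-50 was calculated from the viability data.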
Data set [6] can be described thus: Ratio of CC50 for human HepG2 cells to MIC50 for antifungal activity. The class given is functional.
The next data set relates to Huh-7. Kind of data set: Cytotoxicity against human HuH7 cells by MTT assay. The class given is cell-based. On the technique in general: Tetrazolium assays rely on reduction of a dye to a coloured formazan, in cell work by metabolically active cells.
The nature of data set [7]: Cytotoxicity against human HepG2 cells after 48 hrs by neutral red cell viability assay. The data set is classed as cell-based. In a few lines:
as §2

Data set [8] in a line: Cytotoxicity against human HepG2 cells after 24 hrs by neutral red cell viability assay. The class given is cell-based. In a few lines: as §2
In the next data set the test system is HepG2. Nature of the data set: Cytotoxicity against human HepG2 cells by MTT assay. The class given is cell-based. A digest of the protocol: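 MTT viability assay at defined compound concentrations in human hepatoma cell lines HepG2 and Huh7.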

In the case of `O=C(Cn1sc2ccccc2c1=O)NCCc1ccccc1`, the MIC50 (usually the lowest concentration that inhibits either 50% of growth or 50% of the strains tested, depending on the study) with Candida albicans was greater than 50 µg/mL.

In turn, `CCN(CC)C(=O)Cn1sc2ccccc2c1=O` showed an MIC50 against Candida albicans greater than 50 µg/mL.

As to `C[C@@H](NC(=O)Cn1sc2ccccc2c1=O)c1ccccc1`, the MIC50 against Candida albicans stood at 6.4 µg/mL (≈ 20.5 µM).

`CCN(Cc1ccccc1)C(=O)Cn1sc2ccccc2c1=O`: the MIC50 in the data set with Candida albicans was determined as 6.4 µg/mL (≈ 19.6 µM).

`C[C@H](NC(=O)Cn1sc2ccccc2c1=O)c1ccccc1` came in with an MIC50 against Candida albicans of 6.4 µg/mL (≈ 20.5 µM).

Consider `O=C(Cn1sc2ccccc2c1=O)NCc1ccccc1`, for which the MIC50 with Candida albicans amounted to 3.2 µg/mL (≈ 10.7 µM).

Regarding `O=C(Cn1sc2ccccc2c1=O)NCc1ccc(F)cc1`, in the data set on Candida albicans, the MIC50 is 1.6 µg/mL (≈ 5.06 µM).

On to `OC(Cn1cncn1)(Cn1cncn1)c1ccc(F)cc1F` [FLUCONAZOLE], for which the MIC50 is greater than 64 µg/mL against Cryptococcus neoformans [1]; 0.4 µg/mL (≈ 1.31 µM) against Candida parapsilosis; 6.4 µg/mL (≈ 20.9 µM) in [2]; 0.2 µg/mL (≈ 0.653 µM) against Candida albicans; 0.2 µg/mL (≈ 0.653 µM) in data set [3]; 3.2 µg/mL (≈ 10.4 µM) in the data set with Clavispora lusitaniae. Further, the MIC50 was 16 µg/mL (≈ 52.2 µM) in the data set with Aspergillus fumigatus, 3.2 µg/mL (≈ 10.4 µM) with Nakaseomyces glabratus, greater than 64 µg/mL against Cryptococcus neoformans [4] and 16 µg/mL (≈ 52.2 µM) in the data set with Candida tropicalis.

In the data set on Candida albicans, `CC(C(=O)NCc1ccccc1)n1sc2ccccc2c1=O` (racemic) came in with an MIC50 greater than 50 µg/mL.

For `O=C(Cn1sc2ccccc2c1=O)Nc1ccccc1`, in the data set on Candida albicans, the MIC50 came to 6.4 µg/mL (≈ 22.5 µM).

For the compound `CC(C(=O)N(C)Cc1ccccc1)n1sc2ccccc2c1=O` (racemic), the MIC50 in the data set on Candida albicans worked out at 25 µg/mL (≈ 76.6 µM).

In the data set with Candida albicans, `CN(C(=O)Cn1sc2ccccc2c1=O)c1ccccc1` came in with an MIC50 greater than 50 µg/mL.

Turning to `CN(Cc1ccccc1)C(=O)Cn1sc2ccccc2c1=O`, in [5], the CC50 (as a rule, the concentration giving 50% cytotoxicity) at 72 h stood at 23.2 µg/mL (≈ 74.3 µM). For the same compound, the MIC50 (in the data set with Cryptococcus neoformans [1]; against Candida parapsilosis; in data set [2]; against Candida albicans; in data set [3]; against Clavispora lusitaniae) was 1.6 µg/mL (≈ 5.12 µM) in each case. The MIC50 amounted to 12.5 µg/mL (≈ 40 µM) with Aspergillus fumigatus, 1.6 µg/mL (≈ 5.12 µM) with Nakaseomyces glabratus, 1.6 µg/mL (≈ 5.12 µM) in the data set with Cryptococcus neoformans [4] and 1.6 µg/mL (≈ 5.12 µM) against Candida tropicalis. Also, the Ratio in data set [6] worked out at 15. In addition, the Activity result in the data set on Huh-7 and in the data set with HepG2 was “Toxic” each time. Also, the CC50 at 48 h in data set [7] is 25.7 µg/mL (≈ 82.3 µM). Besides, the CC50 at 24 h in [8] is 62.2 µg/mL (≈ 199 µM).

For `COc1cccc(CNC(=O)Cn2sc3ccccc3c2=O)c1`, in the data set with Candida albicans, the MIC50 turned out to be 3.2 µg/mL (≈ 9.74 µM).

In the data set on Candida albicans, `COC(=O)c1ccccc1NC(=O)Cn1sc2ccccc2c1=O` yielded an MIC50 of 6.4 µg/mL (≈ 18.7 µM).

As to `O=C(Cn1sc2ccccc2c1=O)Nc1nccs1`, in the data set on Candida albicans, the MIC50 was greater than 50 µg/mL.

Compound `COC(=O)c1cccc(NC(=O)Cn2sc3ccccc3c2=O)c1` gave an MIC50 against Candida albicans of 12.5 µg/mL (≈ 36.5 µM).

In the case of `COc1ccc(CNC(=O)Cn2sc3ccccc3c2=O)cc1`, the MIC50 in the data set with Candida albicans came out at 3.2 µg/mL (≈ 9.74 µM).

Turning to `O=C(Cn1sc2ccccc2c1=O)NCCN1CCOCC1`, the MIC50 against Candida albicans is greater than 50 µg/mL.

`O=C(Cn1sc2ccccc2c1=O)NC12CC3CC(CC(C3)C1)C2`: the MIC50 in the data set on Candida albicans turned out to be 3.2 µg/mL (≈ 9.34 µM).
